These results are taken from ChEMBL document CHEMBL1132986, “Novel and selective calcitonin-inducing agents” (J Med Chem, 2000).

Test [1] concerns C3 cells. As to the kind of experiment: CT-luci reporter gene assay to measure the ability to increase transcription of a […] linked to the human CT gene.
Test [2] has as its system Rattus norvegicus. As to the kind of experiment: The compound was tested for its bone protection activity at 30 mg/kg/day by intra peritoneal administration. Type of test: functional. Summed up: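 Mature female Sprague-Dawley rats, bilaterally ovariectomized or sham-operated, 4-5 days recovery; compound in 1% Tween 80 in saline, i.p. 30 mg/kg/day for 4 weeks; 7-8 rats per group. Proximal tibia trabecular BMD by QCT under ketamine/xylazine/acepromazine; % protection with OVX = 0%, sham = 100%; p < 0.05.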

Test [3] deals with C3 cells. The experiment in a line: Calcitonin (CT) secretion/RIA assay to measure the ability of compound to increase cellular levels and secretion of human CT.
Test [4] has as its target T1, Phosphodiesterase 4 (Homo sapiens, UniProt P27815+Q08499+Q07343+Q08493). As to the kind of experiment: PDE4 30 assay to measure the percent rolipram activity of the PDE4 assay at 30 uM concentration of the compound. Type of test: protein assay. The method, boiled down: (§1)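 U937 PDE4 preparation, 1 µM [3H]cAMP, 37 °C, test compound at 30 µM. Activity scaled to rolipram: no rolipram inhibition = 0%, full rolipram inhibition (10 µM) = 100%.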

The target of test [5] is T1, Phosphodiesterase 4. As to the kind of experiment: Concentration at which 50% of the activity of the Phosphodiesterase 4 from Human U937 cells is inhibited. The format is cell-based. To be noted: u-937.
Test [6] addresses T1, Phosphodiesterase 4. The experiment in a line: PDE4 30 assay to measure the percent rolipram activity of the PDE4 assay at 30 micro M concentration of the compound. The format is protein assay. The method, boiled down: as §1
Test [7] has as its system C3 cells. The experiment in a line: CT-luci reporter gene assay to measure the ability to increase transcription of a […] linked to the human CT gene. The source holds these as a separate data set. (A reporter such as luciferase makes a cellular process visible.)
Test [8] concerns the target T1, Phosphodiesterase 4. The experiment in a line: Percent rolipram activity at 30 uM (PDE 30 assay). Type of test: protein assay. Summed up:
as §1

For test [9], the system named is Rattus norvegicus. The experiment in a line: The compound was tested for its bone protection activity at 50 mg/kg/day by oral administration.

In the case of `CCCCn1c(=O)c2c(ncn2S(=O)(=O)CCCC)n(CCCC)c1=O`, the TAR with C3 cells [1] is reported as 2. In addition, the Protection in the test with Rattus norvegicus [2] turned out to be 23%. Besides, the CTS in the test on C3 cells [3] was 4.7. The molecule also displayed a PDE4 inhibition relative to rolipram on Phosphodiesterase 4 [4] of 15%.
`CCCCn1c(=O)c2c(ncn2S(=O)(=O)c2cc(C)c(Cl)cc2C)n(CCCC)c1=O` registered an IC50 against Phosphodiesterase 4 [5] of 23.3 µM. In addition, at Phosphodiesterase 4 [6], the PDE4 inhibition relative to rolipram is 72%. Besides, the Protection in the test with Rattus norvegicus [2] was 52%. Also, the TAR in the test with C3 cells [7] is 2.5. Besides, the CTS in the test with C3 cells [3] stood at 5.3.
Take `CCCCn1c(=O)c2c(ncn2S(=O)(=O)c2cc(C)ccc2C)n(CCCC)c1=O`: the TAR in the test with C3 cells [1] is 2.6. Further, the CTS with C3 cells [3] came to 6.6. The molecule also displayed a PDE4 inhibition relative to rolipram on Phosphodiesterase 4 [4] of 92%.
Regarding `CCCCn1c(=O)c2c(nc(C)n2S(=O)(=O)c2ccc(OC)c(OC)c2)n(CCCC)c1=O`, at Phosphodiesterase 4 [6], the PDE4 inhibition relative to rolipram stood at 100%. Also, in the test on C3 cells [7], the TAR was 1.5. In addition, the CTS in the test with C3 cells [3] turned out to be 2.6.
In the case of `CCCCn1c(=O)c2c(ncn2S(=O)(=O)c2ccccc2)n(CCCC)c1=O`, the TAR in the test on C3 cells [1] is 1.9. In addition, in the test with C3 cells [3], the CTS was 3.9. This molecule also registered a PDE4 inhibition relative to rolipram on Phosphodiesterase 4 [4] of 5%.
`CCCCn1c(=O)c2c(nc(C)n2S(=O)(=O)c2ccccc2)n(CCCC)c1=O` had a PDE4 inhibition relative to rolipram at Phosphodiesterase 4 [6] of 100%. Moreover, the TAR in the test on C3 cells [7] amounted to 1.7. For the same molecule, the CTS in the test with C3 cells [3] is given as 4.
In the test on C3 cells [1], `CCCCn1c(=O)c2c(ncn2S(=O)(=O)c2ccccc2C(=O)OC)n(CCCC)c1=O` returned a TAR of 3.5. The same molecule registered an IC50 at Phosphodiesterase 4 [5] of 1.3 µM. In addition, in the test with C3 cells [3], the CTS came out at 3.1. This molecule yielded a PDE4 inhibition relative to rolipram on Phosphodiesterase 4 [4] of 61%.
As to `CCCCn1c(=O)c2c(nc(C)n2S(=O)(=O)c2cccc([N+](=O)[O-])c2)n(CCCC)c1=O`, the PDE4 inhibition relative to rolipram at Phosphodiesterase 4 [6] was 85%. In the test with C3 cells [7], the TAR is listed as 1.8. Moreover, the CTS in the test with C3 cells [3] is on record as 3.7.
For `CCCCn1c(=O)n(CC2CCC2)c(=O)c2c1ncn2S(=O)(=O)c1ccc(OC)c(OC)c1`, in that order: 87%, 2.9 and 0.9.
`CCCCn1c(=O)c2c(ncn2S(=O)(=O)c2ccccc2F)n(CCCC)c1=O`: in the test on C3 cells [1], the TAR is listed as 2. Besides, the CTS in the test on C3 cells [3] stood at 1.7. The molecule also came in with a PDE4 inhibition relative to rolipram at Phosphodiesterase 4 [4] of 53%.
As for `CCCCn1c(=O)c2c(ncn2S(=O)(=O)c2ccc(C(C)(C)C)cc2)n(CCCC)c1=O`, the PDE4 inhibition relative to rolipram at Phosphodiesterase 4 [6] was determined as 33%. For the same molecule, the TAR in the test on C3 cells [7] turned out to be 1.8. Also, the CTS in the test with C3 cells [3] is on record as 5.1.
For the molecule `CCCCn1c(=O)c2c(ncn2S(=O)(=O)c2ccc(OC)c(OC)c2)n(CCCC)c1=O`, the IC50 at Phosphodiesterase 4 [5] turned out to be 1.2 µM. The same molecule registered a Protection in the test on Rattus norvegicus [2] of 35%. In addition, in the test with C3 cells [7], the TAR is on record as 2.5. Moreover, the CTS with C3 cells [3] is given as 4.7. Further, at Phosphodiesterase 4 [4], the PDE4 inhibition relative to rolipram was 59%.
In turn, `CCCCn1c(=O)c2c(ncn2S(=O)(=O)c2cc(F)ccc2C)n(CCCC)c1=O` displayed a TAR with C3 cells [1] of 2.8. In addition, in the test on C3 cells [3], the CTS is 6.6. Besides, the PDE4 inhibition relative to rolipram at Phosphodiesterase 4 [4] was 86%.
Molecule `CCCCn1c(=O)c2c(ncn2S(=O)(=O)c2ccc(OC(F)(F)F)cc2)n(CCCC)c1=O` had a TAR in the test with C3 cells [7] of 2. Further, the CTS with C3 cells [3] was found to be 4.9. Besides, the PDE4 inhibition relative to rolipram at Phosphodiesterase 4 [4] turned out to be 0%.
The molecule `CCCCn1c(=O)c2c(ncn2S(=O)(=O)c2cccc([N+](=O)[O-])c2)n(CCCC)c1=O` yielded a TAR with C3 cells [1] of 2. This molecule also returned a Protection with Rattus norvegicus [2] of 30%. Also, in the test with C3 cells [3], the CTS came to 2.9. This molecule also yielded a PDE4 inhibition relative to rolipram at Phosphodiesterase 4 [4] of 37%.
`CCCCn1c(=O)c2c(ncn2CC(C)=O)n(CCCC)c1=O` [DENBUFYLLINE] came in with a Protection in the test on Rattus norvegicus [2] of 49%. Moreover, the TAR in the test on C3 cells [7] was 2.1. The molecule also displayed a Rolipram activity on Phosphodiesterase 4 [8] of 100%. The CTS in the test on C3 cells [3] was determined as 3.5.
Molecule `CCCCCCCCS(=O)(=O)n1cnc2c1c(=O)n(CCCC)c(=O)n2CCCC` had a TAR in the test on C3 cells [1] of 2.1. Also, in the test with C3 cells [3], the CTS was 4.7. Further, the PDE4 inhibition relative to rolipram at Phosphodiesterase 4 [4] was determined as 12%.
`CCCCn1c(=O)[nH]c(=O)c2c1ncn2S(=O)(=O)c1ccc(OC)c(OC)c1` yielded a PDE4 inhibition relative to rolipram on Phosphodiesterase 4 [6] of 25%. Besides, in the test on C3 cells [7], the TAR is 1.3. In the test with C3 cells [3], the CTS stood at 0.8.
The like results for `CCCCn1c(=O)n(CC2CC2)c(=O)c2c1ncn2S(=O)(=O)c1ccc(OC)c(OC)c1` were, in that order, 97%, 2.8 and 0.7.
On to `CCCCn1c(=O)c2c(ncn2S(=O)(=O)c2c(C)cc(C)cc2C)n(CCCC)c1=O`, for which 6 µM corresponded to half-maximal inhibition against Phosphodiesterase 4 [5] (IC50). In addition, the PDE4 inhibition relative to rolipram at Phosphodiesterase 4 [6] stood at 58%. In the test on Rattus norvegicus [2], the Protection turned out to be 50%. The molecule further came in with a TAR in the test on C3 cells [7] of 1.9. For the same molecule, in the test with C3 cells [3], the CTS was found to be 4.
On to `CCCCn1c(=O)c2c(ncn2S(=O)(=O)c2ccc(NO)cc2)n(CCCC)c1=O`, for which, in the test with C3 cells [7], the TAR worked out at 2. In addition, the CTS with C3 cells [3] was 5.6. At Phosphodiesterase 4 [4], the PDE4 inhibition relative to rolipram was determined as 18%.
As for `CCCCn1c(=O)c2c(ncn2S(=O)(=O)Cc2ccccc2)n(CCCC)c1=O`, the IC50 at Phosphodiesterase 4 [5] was found to be 3.2 µM. Also, the PDE4 inhibition relative to rolipram on Phosphodiesterase 4 [6] is 7%. In the test on Rattus norvegicus [2], this molecule gave a Protection of 25%. The molecule also returned a TAR in the test with C3 cells [7] of 2.3. For the same molecule, in the test with C3 cells [3], the CTS is listed as 5.1.
With `CCCCn1c(=O)c2c(ncn2S(=O)(=O)c2cccs2)n(CCCC)c1=O`, the PDE4 inhibition relative to rolipram on Phosphodiesterase 4 [6] was found to be 48%. Further, the TAR in the test with C3 cells [7] is listed as 2.2. In addition, the CTS in the test with C3 cells [3] stood at 2.9.
For `CCCCn1c(=O)c2c(nc(C)n2S(=O)(=O)c2cccc3ccccc23)n(CCCC)c1=O`, in that order: 94%, 1.7 and 2.2.
The like results for `CCCCn1c(=O)c2c(nc(C)n2S(=O)(=O)CCCCl)n(CCCC)c1=O` were, in that order, 95%, 1.7 and 4.1.
For `CCCCn1c(=O)n(CCC(C)C)c(=O)c2c1ncn2S(=O)(=O)c1ccc(OC)c(OC)c1`, in that order: 86%, 2.6 and 3.7.
In the test with C3 cells [1], `CCCCn1c(=O)c2c(ncn2S(=O)(=O)CCCCl)n(CCCC)c1=O` displayed a TAR of 2.1. Also, the IC50 at Phosphodiesterase 4 [5] came to 4.1 µM. The Protection with Rattus norvegicus [2] was determined as 47%; in the test on Rattus norvegicus [9] it was 50%. The CTS with C3 cells [3] came out at 3.6. The PDE4 inhibition relative to rolipram at Phosphodiesterase 4 [4] is 71%.
The molecule `CCCCn1c(=O)n(CC=C(C)C)c(=O)c2c1ncn2S(=O)(=O)c1ccc(OC)c(OC)c1` showed a PDE4 inhibition relative to rolipram at Phosphodiesterase 4 [6] of 77%. Moreover, in the test with C3 cells [7], the TAR turned out to be 2.8. For the same molecule, the CTS in the test with C3 cells [3] was 3.7.
`CCCCOc1ccc(S(=O)(=O)n2cnc3c2c(=O)n(CCCC)c(=O)n3CCCC)cc1` displayed a TAR in the test on C3 cells [7] of 2.2. Also, the CTS in the test with C3 cells [3] was 5. Moreover, the PDE4 inhibition relative to rolipram at Phosphodiesterase 4 [4] is 54%.
Turning to `CCCCn1c(=O)c2c(ncn2S(=O)(=O)c2ccc(OC)cc2)n(CCCC)c1=O`, the TAR in the test on C3 cells [1] is given as 1.9. Further, the CTS with C3 cells [3] was determined as 4.6. Also, the PDE4 inhibition relative to rolipram on Phosphodiesterase 4 [4] was 49%.
For `CCCCn1c(=O)c2c(ncn2S(=O)(=O)CCC)n(CCCC)c1=O`, the TAR with C3 cells [1] turned out to be 2.3. For the same molecule, in the test with C3 cells [3], the CTS came to 2.2. Moreover, the PDE4 inhibition relative to rolipram at Phosphodiesterase 4 [4] was 54%.
`CCCCn1c(=O)c2c(ncn2S(C)(=O)=O)n(CCCC)c1=O` registered a TAR in the test with C3 cells [1] of 1.9. Further, the IC50 on Phosphodiesterase 4 [5] was found to be 25.2 µM. Besides, the CTS in the test with C3 cells [3] was determined as 4.7. For the same molecule, the PDE4 inhibition relative to rolipram at Phosphodiesterase 4 [4] was 84%.
`CCCCn1c(=O)c2c(ncn2S(=O)(=O)c2cccc3ccccc23)n(CCCC)c1=O` gave a PDE4 inhibition relative to rolipram at Phosphodiesterase 4 [6] of 17%. In the test with Rattus norvegicus [2], this molecule returned a Protection of 37%. Further, in the test on C3 cells [7], the TAR is on record as 2.5. For the same molecule, the CTS in the test with C3 cells [3] is on record as 4.5.
On Phosphodiesterase 4 [6], `CCCCCCCCn1c(=O)c2c(ncn2S(=O)(=O)c2ccc(OC)c(OC)c2)n(CCCC)c1=O` yielded a PDE4 inhibition relative to rolipram of 0%. The molecule further displayed a TAR in the test with C3 cells [7] of 0.7. The CTS in the test with C3 cells [3] turned out to be 1.1.

Broadly, the IC50 is the point on the concentration scale where inhibition reaches its midpoint. The low end stands for greater potency in that assay, the high end for weaker potency in that assay.
